Source: PubChem BioAssay (Sanford-Burnham Center for Chemical Genomics)
SENP8 block-1 = blocks the human protease SENP8; inhibition, % at 10 µM; Q96LD8; AID 2540; purified SENP8, Z-RLRGG-aminoluciferin cleavage, luminescence; 1.2% of 330,000 active; in the data active = inhibition above about 50%
SENP6 block = SENP6 protease inhibition. Recombinant SENP6 catalytic domain, aminoluciferin luminescence. inhibition, % at 10 µM. 1.8% of 330,000 active;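 active = inhibition above about 50% at the single tested dose, limit read from the data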;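 also: plate controls were DMSO wells with enzyme for no effect and DMSO wells lacking enzyme for full effect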
Target sequence (Q9GZR1 628-1112 limits assumed): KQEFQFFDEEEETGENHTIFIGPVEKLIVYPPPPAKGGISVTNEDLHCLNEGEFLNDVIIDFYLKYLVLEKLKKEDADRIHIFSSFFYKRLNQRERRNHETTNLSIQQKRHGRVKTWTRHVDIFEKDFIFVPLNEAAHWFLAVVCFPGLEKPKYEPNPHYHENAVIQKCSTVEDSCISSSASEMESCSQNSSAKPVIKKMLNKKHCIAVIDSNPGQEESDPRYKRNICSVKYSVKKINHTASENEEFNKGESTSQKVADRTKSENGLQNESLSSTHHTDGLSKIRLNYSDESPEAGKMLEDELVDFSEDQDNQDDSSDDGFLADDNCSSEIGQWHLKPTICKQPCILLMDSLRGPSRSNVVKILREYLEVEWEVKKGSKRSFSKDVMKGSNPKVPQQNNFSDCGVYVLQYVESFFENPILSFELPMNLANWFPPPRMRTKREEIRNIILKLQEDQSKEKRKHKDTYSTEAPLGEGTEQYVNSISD
SENP8 block-2 = SENP8 (human) protease inhibition | Q96LD8 | recombinant SENP8, Nedd8 substrate fluorescence | inhibition, % at 20 µM | 0.64% of 360,000 active | AID 602440; in the data active = inhibition mostly above about 40%, no sharp cut-off; inactive = mostly below about 27%
SENP7 block = blocks the human protease SENP7 | recombinant SENP7, Z-RLRGG-aminoluciferin luminescence, 40 min | inhibition, % at 5 µM | 1.5% of 330,000 active | AID 434973;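 active = inhibition above about 50% at the single test dose, limit read from the data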;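 also: plate controls were DMSO with enzyme for no effect and no enzyme buffer wells for full effect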
SENP1 FRET inh = blocks the human SENP1 SUMO protease catalytic domain; Q9P0U3; recombinant SENP1 catalytic domain, CyPet-SUMO1-YPet FRET cleavage; inhibition, % at 10 µM; 0.21% of 360,000 active; AID 624204;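 active = inhibition at least 30% at 10 µM, raw YFP signal under a set limit, fluorescence ratio 0.5 to 1.5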;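 also: 0% = enzyme with DMSO and 100% = no enzyme wells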
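Test system: recombinant human SENP1 catalytic domain, His6-tagged / Medium: pH 8 Tris buffer with EDTA, NaCl, BME, BSA, NP40, catalase / Also added: SUMO1 FRET substrate flanked by Cypet and Ypet, 25 nM / Times: 50 min reaction at room temperature / Signal: FRET, CFP and YFP emission / Control set: no-enzyme low control and enzyme-plus-DMSO high control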
Starred values were filed as active, the others as inactive; / = no result shown. In the library only some 2.5% were active in any assay of this set; here they are far more common.

SMILES	SENP8 block-1	SENP6 block	SENP8 block-2	SENP7 block	SENP1 FRET inh
O=C(c1ccc(F)cc1)n1ccc(-c2cnc(-c3ccccc3)s2)n1	32	55*	-457	85*	2
CC1=NN(c2ccc(C)cc2)C(=O)/C1=C/c1ccc(-c2cc([N+](=O)[O-])ccc2O)o1	1	18	28	-9	3
O=C(NC(=S)NNC(=O)c1cc2ccccc2cc1O)c1ccco1	61*	15	8	45	-1
O=c1c(N=Nc2ccc(O)cc2)c(-c2ccccc2)[nH]n1-c1ccc([N+](=O)[O-])cc1	6	3	56*	4	25
CCc1cccc(NC(=O)CSc2nc(C)cs2)c1	/	/	11	/	2
O=C(CSc1nnc(-c2ccco2)c(-c2ccco2)n1)c1ccccc1	-6	-4	5	-5	-2
CC(=O)N1CCc2cc(N=NC3=C(O)CCCC3=O)ccc21	-1	-4	20	-2	47*
CC(=O)Nc1nc(-c2ccc(Cl)cc2)ns1	35	55*	-7	13	-11
CC1=NN(c2ccccc2)C(=O)/C1=C/c1c(O)n(-c2ccc(F)cc2)[nH]c1=O	31	58*	31	-2	4
Cc1ccc2nc(CCCc3nc4ccc(C)cc4[nH]3)[nH]c2c1	-2	1	7	-2	1
Cc1cc(C)nc(N(C#N)Cc2ccccc2Cl)n1	-4	-7	17	14	3
O=C(/C=C/c1ccc(Cl)cc1Cl)Nc1ccncc1	56*	78*	15	43	0
COc1ccc(C(=O)C(=O)N2CCN(c3ccccc3F)CC2)cc1	/	/	10	/	4
CC1OC2CC(=O)OC2C2=C1C(=O)c1c(O)cccc1C2=O (stereo unspecified)	/	/	99*	/	5
O=[N+]([O-])c1ccc(/C=N/N=C/c2ccc([N+](=O)[O-])o2)o1	/	/	37	/	-30
O/N=C/c1ccc(OCc2ccccc2)c(Br)c1	/	/	2	/	1
CCC(=O)NC(=S)Nc1ccc(-c2nc3ccc(C)cc3s2)cc1	8	-4	-203	14	-12
COC(=O)c1ccc2nc(-c3ccc(S(C)(=O)=O)cc3)cn2c1	-15	-32	-445	-3	-9
Cc1ccc(NC(CC(=O)c2ccccc2)c2ccc(F)cc2)cc1 (stereo unspecified)	-3	-3	2	0	0
COc1ccc(C(CNC(=O)C2COc3ccccc3O2)N2CCCC2)cc1 (stereo unspecified)	-7	1	5	3	-3
Cc1cc(-c2ccccc2)nc(N/N=C/c2ccc(O)cc2O)n1	-18	-18	4	-24	3
N#C/C(=N/Nc1ccccc1[N+](=O)[O-])C(N)=S	-11	-13	45*	12	3
O=C(O)CC1(CC(=O)NCc2cc(F)cc3c2OCOC3)CCCCC1	4	-14	20	4	1
COc1ccc(/C=C2/C(=O)N(c3cccc(F)c3)N=C2C)c(OC)c1	-2	20	41*	49	1
CCSc1nnc(NC(=O)C2CC(=O)N(Cc3ccccc3)C2)s1 (stereo unspecified)	-19	-12	7	-3	1
SMILES	SENP8 block-1	SENP6 block	SENP8 block-2	SENP7 block	SENP1 FRET inh
COc1cccc2cc(-c3ccccc3)c(=O)oc12	66*	42	-74	75*	1
O=C(NCCN1CCCC1=O)C1CCC(=O)N(CCc2cccc(F)c2)C1 (stereo unspecified)	-2	-7	6	7	2
CCOc1ccc(C(=O)NN2C(=S)NC(C)(C)C=C2C)cc1	-7	-28	-42	1	3
COC(=O)CCN1CCc2cc(N=Nc3ccc([N+](=O)[O-])cc3)ccc21	-22	-23	29	80*	3
Cc1ccc(NC(=O)COc2ncnc3cc([N+](=O)[O-])ccc23)cc1S(=O)(=O)N1CCOCC1	-6	-24	4	-2	-17
Oc1ccc(/C=N/Nc2ccc(Cl)nn2)c(O)c1O	5	20	49*	4	5
CCCC(=O)Nc1ccc(-c2nc3cc(C)c(C)cc3o2)c(O)c1	-2	-4	-446	8	-4
O=C1CCCC2=C1Sc1ccccc1N2	2	6	18	0	52*
O=C(Cc1nc(=O)c2ccccc2s1)Nc1ccccc1	2	46	-137	92*	-11
COc1ccc(C(=O)CCC(=O)Nc2cccnc2)cc1OC	-2	-9	-1	3	2
O=c1c2c(nc3cc(-c4cccc(F)c4)[nH]n13)CCC2	44	60*	-270	45	2
O=C(N/N=C/c1c(Cl)cccc1Cl)c1cccc(F)c1	-19	-11	9	15	1
CC(=O)Nc1ccc(NC(=O)C2CCN(S(C)(=O)=O)CC2)cc1	/	/	11	/	2
CNC1=C(N(C(C)=O)c2ccc(Br)cc2)C(=O)c2ccccc2C1=O	/	/	84*	/	1
CC1=NN(c2ccccc2)C(=O)/C1=C\N(O)c1ccccc1	7	25	76*	36	3
CC1=NN(c2ccccc2)C(=O)/C1=C/C=C/C=C/N(C)C	6	1	23	6	33*
O=S(c1ccc2ccccc2c1)c1cnns1 (stereo unspecified)	1	-4	44*	3	0
Fc1ccc2nc(N3CCOCC3)sc2c1	18	13	21	24	0
CC(N=Cc1cccc(O)c1O)c1ccccc1 (stereo unspecified)	3	27	81*	-7	6
O=C(NNC(=O)C1CCCN(S(=O)(=O)c2cccc(F)c2)C1)C1CC1 (stereo unspecified)	-6	-23	10	-7	0
Cc1ccsc1C(=O)N1CCCC(CO)(Cc2ccccc2F)C1 (stereo unspecified)	0	-4	12	-6	1
CC1=NN(c2ccc(Cl)cc2)C(=O)C1	-6	11	14	10	0
CCN(CC)CCCNC(=O)c1ccc2c3n(nc2c1)-c1ccc(Cl)cc1CO3	5	-10	-163	1	-8
COc1ccc(-c2cn3cccc(C)c3n2)cc1F	48	5	-298	60*	-1
OC1=C(O)c2nc3cc(F)ccc3nc21	-1	11	17	-2	-12
SMILES	SENP8 block-1	SENP6 block	SENP8 block-2	SENP7 block	SENP1 FRET inh
Cc1cc2nc3ccc(=[N+](C)C)cc-3sc2cc1N	/	/	57*	/	13
Cc1cccc(NC(=S)N=Nc2c(O)[nH]c3ccccc23)c1	3	-3	42*	6	7
CN(C)c1ccc2nc3ccc(=[N+](C)C)cc-3sc2c1	34	32	66*	16	5
O=C(O)c1ccc(CSC2CCCCC2)cc1	51*	58*	16	7	1
Nc1n[nH]c(N)c1N=Nc1ccccc1F	-6	-12	34*	0	1
O=C1C(=Cc2cccn2-c2ccc(O)cc2)C(=O)c2ccccc21	5	6	28*	3	58
Nc1n[nH]c(N)c1N=Nc1ccc(F)cc1	-5	15	41*	6	-1
